One substance from PMC2914798 (Biochimica et biophysica acta, 2010) can be followed below.

What all share (type): biochemical
Assay [1] deals with T1, Cath D (Homo sapiens, UniProt P07339). Description: Kinetics of substrate e hydrolysis by Cath D. Put shortly:
(§1)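 Intramolecularly quenched Mca/Dnp FRET peptide, 5–100 µM, in 50 mM sodium acetate pH 4.0, with Cath E at 2.3, 4.5 or 6.8 nM, or Cath D up to 54 nM. Fluorescence (ex 340/em 405 nm) followed over 10 min. Initial velocity taken from the linear-phase slope. Vmax and Km from linear regression of the Hanes-Woolf plot (S/v vs S); kcat = Vmax/[Cath E]. Triplicate.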

The target of another assay is T2, Cath E (Homo sapiens, UniProt P14091).
T2 sequence (P14091 54-396): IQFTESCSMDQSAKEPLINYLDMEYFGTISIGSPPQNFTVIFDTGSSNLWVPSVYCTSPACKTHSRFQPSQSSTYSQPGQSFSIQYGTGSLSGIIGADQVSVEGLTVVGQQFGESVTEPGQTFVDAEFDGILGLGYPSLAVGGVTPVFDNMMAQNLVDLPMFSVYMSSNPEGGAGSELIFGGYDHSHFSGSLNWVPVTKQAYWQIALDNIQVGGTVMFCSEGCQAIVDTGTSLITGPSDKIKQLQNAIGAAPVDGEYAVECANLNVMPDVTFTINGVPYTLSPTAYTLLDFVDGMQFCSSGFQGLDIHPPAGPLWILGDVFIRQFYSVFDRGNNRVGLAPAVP
Description: Michaelis-Menten kinetics of substrate e hydrolysis by Cath E. As to conditions: 6.8 nM Cath E, 50 mM sodium acetate pH 4.0, 10 minutes, 37 °C. Put shortly: as §1

For assay [2], the target named is T1, Cath D. The assay is described as follows: Enzyme digestion and cleavage site identification, Cath D. As to conditions: high dose of Cath D, overnight hydrolysis; data not shown.

[ ]: non-standard residue; d: D form. The star is where a group is joined. Dnp = O=[N+]([O-])c1ccc(*)c([N+](=O)[O-])c1; Mca = COc1ccc2c(CC(=O)*)cc(=O)oc2c1

T1 sequence (P07339 65-412): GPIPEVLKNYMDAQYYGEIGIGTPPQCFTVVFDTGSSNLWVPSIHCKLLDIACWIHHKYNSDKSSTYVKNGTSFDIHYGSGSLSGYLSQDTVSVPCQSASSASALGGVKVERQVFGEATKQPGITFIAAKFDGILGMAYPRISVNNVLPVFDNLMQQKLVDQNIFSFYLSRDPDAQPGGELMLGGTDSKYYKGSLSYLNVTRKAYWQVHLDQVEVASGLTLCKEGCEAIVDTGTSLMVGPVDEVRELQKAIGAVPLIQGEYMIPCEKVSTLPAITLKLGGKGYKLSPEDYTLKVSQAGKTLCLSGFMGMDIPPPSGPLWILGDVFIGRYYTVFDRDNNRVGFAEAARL

As for “Mca-AGFSLPAK(Dnp)[dR]-NH2 (SMILES COc1ccc2c(CC(=O)N[C@@H](C)C(=O)NCC(=O)N[C@@H](Cc3ccccc3)C(=O)N[C@@H](CO)C(=O)N[C@@H](CC(C)C)C(=O)N3CCC[C@H]3C(=O)N[C@@H](C)C(=O)N[C@@H](CCCCNc3ccc([N+](=O)[O-])cc3[N+](=O)[O-])C(=O)N[C@H](CCCNC(=N)N)C(N)=O)cc(=O)oc2c1) [Substrate e]”, the “Kcat/Km (catalytic efficiency), Cath D” value at Cath D [1] (up to 54 nM Cath D, same measurement conditions (50 mM sodium acetate pH 4.0)) is given as “NM ^§”. Moreover, the “cleavage by Cath D” value at Cath D [1] (up to 54 nM of Cath D, 50 mM sodium acetate pH 4.0) is reported as “no measurable cleavage”. Moreover, on Cath E, the “Kcat/Km (catalytic efficiency), Cath E” value is 16.7 µM^−1.S^−1. The “cleavage sites by Cath D” value on Cath D [2] was “two minor cleavage sites were identified, one is between the P1 and P1’ sites (-Leu^5-Pro^6-) and a secondary site was found between P3 and P4 positions (-Gly^2-Phe^3-)”.
